The test system of assay [1] is Rattus norvegicus. As to the kind of experiment: Effect on lower lip retraction in Wistar rat at 5 mg/kg. The assay is classed as functional. The method in brief: (§1)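 Male Wistar rats (290–310 g) dosed ip in 1% Tween 80 (2 ml/kg), caged singly; lower lip retraction scored 15, 30 and 45 min after dosing as 0 (incisors not visible), 0.5 (partly) or 1 (completely visible), totals up to 3 per rat. n = 6 per group; one-way ANOVA followed by Dunnett's test.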

Assay [2] has as its system Rattus norvegicus. As to the kind of experiment: Effect on lower lip retraction in Wistar rat at 10 mg/kg. The assay is classed as functional. The method in brief: as §1
The subject of assay [3] is Rattus norvegicus. As to the kind of experiment: Effect on lower lip retraction in Wistar rat at 20 mg/kg. The assay is classed as functional. The method in brief: as §1
Assay [4] concerns Rattus norvegicus. Kind of assay: Effect on 8-OH-DPAT-induced lower lip retraction in Wistar rat at 5 mg/kg. Type of assay: functional.
In assay [5] the test system is Rattus norvegicus. Kind of assay: Effect on 8-OH-DPAT-induced lower lip retraction in Wistar rat at 10 mg/kg. The assay is classed as functional.
Assay [6] concerns Rattus norvegicus. As to the kind of experiment: Effect on 8-OH-DPAT-induced lower lip retraction in Wistar rat at 20 mg/kg. The assay is classed as functional.
Assay [7] deals with T1, 5-hydroxytryptamine receptor 1A (Rattus norvegicus, UniProt P19327).
T1 sequence (P19327 whole entry): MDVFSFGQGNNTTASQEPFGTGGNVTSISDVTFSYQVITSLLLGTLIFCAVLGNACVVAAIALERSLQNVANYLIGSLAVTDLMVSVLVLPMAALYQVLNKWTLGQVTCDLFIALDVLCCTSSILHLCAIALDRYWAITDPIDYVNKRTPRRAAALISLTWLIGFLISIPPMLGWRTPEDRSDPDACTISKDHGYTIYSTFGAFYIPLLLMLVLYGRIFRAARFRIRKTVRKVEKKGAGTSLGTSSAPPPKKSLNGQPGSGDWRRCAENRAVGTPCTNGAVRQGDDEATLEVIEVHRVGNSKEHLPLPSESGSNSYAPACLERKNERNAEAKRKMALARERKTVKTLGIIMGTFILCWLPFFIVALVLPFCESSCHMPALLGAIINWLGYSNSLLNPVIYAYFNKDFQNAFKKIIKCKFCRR
Kind of assay: Displacement of [3H]8-OH-DPAT from 5HT1A in rat hippocampal membranes. The assay is classed as cell membranes, Hippocampus, Membrane. The method in brief: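 Rat hippocampal membranes, [3H]-8-OH-DPAT as radioligand, 5-HT defining nonspecific binding. 7–9 drug concentrations run in triplicate, at least three separate experiments. Filtration through GF/B filters with three ice-cold buffer washes, scintillation counting. Ki from non-linear regression of binding isotherms via Cheng-Prusoff equation.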

For assay [8], the target named is D(2) dopamine receptor (Rattus norvegicus, UniProt P61169). As to the kind of experiment: Displacement of [3H]spiperone from dopamine D2 receptor in rat striatal membranes. The assay is classed as cell membranes, Membrane. In a few lines: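 Competition binding on rat striatal membranes using [3H]-spiperone, butaclamol for nonspecific binding; filtration through GF/B filters and scintillation counting. Run at two compound concentrations, each in triplicate, and affinity expressed as estimated Ki.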
Background: Loss of bound radioactivity is the signal in a displacement assay; it reports binding, not function.

The nature of assay [9]: Displacement of [3H]prazosin from adrenergic alpha1 receptor in rat cortical membranes. Type of assay: cell membranes, Membrane. In a few lines: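 Rat cortical membranes with [3H]-prazosin; phentolamine defines nonspecific binding. 7–9 drug concentrations in triplicate, at least three separate experiments; stopped by GF/B filtration with three ice-cold buffer washes, bound radioactivity by liquid scintillation counting; Ki from non-linear regression and Cheng-Prusoff equation.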

Assay [10] concerns the target 5-hydroxytryptamine receptor 7 (Homo sapiens, UniProt P34969). Kind of assay: Displacement of [3H]5-CT from human 5HT7 expressed in HEK293 cells. The assay is classed as cell-based. The method in brief: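 HEK293 cells stably transfected with human 5-HT7(b) cDNA; membranes (10 µg protein) incubated 1 h at 37 °C in 50 mM Tris-HCl pH 7.4 with 4 mM MgCl2, 0.1 mM pargyline, 0.1% ascorbic acid, 0.5 nM [3H]-5-CT and 7–9 test concentrations in triplicate; 10 µM 5-HT defines nonspecific binding. GF/B filtration, scintillation counting; Ki via Cheng-Prusoff from ≥3 experiments.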

For assay [11], the species on record is Mus musculus. The note with it: Swiss Albino, 5 mg/kg.
The species entered for assay [12] is Mus musculus. The note with it: Swiss Albino, 2.5 mg/kg.
The species entered for assay [13] is Mus musculus. The settings on record: Swiss Albino, 5 mg/kg. The source holds these as a separate data set.
The species named for assay [14] is Mus musculus. The settings on record: Swiss Albino, 2.5 mg/kg. This is another data set of the same source.
The species entered for assay [15] is Mus musculus. The settings on record: Swiss Albino, 5 mg/kg. This is another data set of the same source.
For assay [16], the species on record is Mus musculus. The settings on record: Swiss Albino, 5 mg/kg. This is another data set of the same source.
The species entered for assay [17] is Mus musculus. The settings on record: Swiss Albino, 5 mg/kg. This is another data set of the same source.
The species entered for assay [18] is Mus musculus. The settings on record: Swiss Albino, 2.5 mg/kg. The source holds these as a separate data set.
The species named for assay [19] is Mus musculus. The note with it: Swiss Albino, 5 mg/kg. The source holds these as a separate data set.
For assay [20], the species on record is Mus musculus. The note with it: Swiss Albino, 2.5 mg/kg. The source holds these as a separate data set.
For assay [21], the species on record is Mus musculus. The note with it: Swiss Albino, 10 mg/kg.
For assay [22], the species on record is Mus musculus. The note with it: Swiss Albino, 20 mg/kg.
Assay [23] is filed under the species Mus musculus. The note with it: Swiss Albino, 10 mg/kg. The source holds these as a separate data set.
For assay [24], the species on record is Mus musculus. The settings on record: Swiss Albino, 20 mg/kg. This is another data set of the same source.
For assay [25], the species on record is Mus musculus. The settings on record: Swiss Albino, 20 mg/kg. This is another data set of the same source.
Assay [26] is filed under the species Mus musculus. The settings on record: Swiss Albino, 10 mg/kg. This is another data set of the same source.
Assay [27] is filed under the species Mus musculus. The settings on record: Swiss Albino, 10 mg/kg. This is another data set of the same source.
For assay [28], the species on record is Mus musculus. The note with it: Swiss Albino, 20 mg/kg. The source holds these as a separate data set.
The species entered for assay [29] is Mus musculus. The note with it: Swiss Albino, 10 mg/kg. The source holds these as a separate data set.
The species named for assay [30] is Mus musculus. The note with it: Swiss Albino, 20 mg/kg. This is another data set of the same source.
Assay [31] is filed under the species Mus musculus. The note with it: Swiss Albino, 10 mg/kg. The source holds these as a separate data set.
The species entered for assay [32] is Mus musculus. The note with it: Swiss Albino, 10 mg/kg. This is another data set of the same source.

Where only a bound is given, the exact number is not on record here.

D(2) dopamine receptor, sequence (P61169 whole entry): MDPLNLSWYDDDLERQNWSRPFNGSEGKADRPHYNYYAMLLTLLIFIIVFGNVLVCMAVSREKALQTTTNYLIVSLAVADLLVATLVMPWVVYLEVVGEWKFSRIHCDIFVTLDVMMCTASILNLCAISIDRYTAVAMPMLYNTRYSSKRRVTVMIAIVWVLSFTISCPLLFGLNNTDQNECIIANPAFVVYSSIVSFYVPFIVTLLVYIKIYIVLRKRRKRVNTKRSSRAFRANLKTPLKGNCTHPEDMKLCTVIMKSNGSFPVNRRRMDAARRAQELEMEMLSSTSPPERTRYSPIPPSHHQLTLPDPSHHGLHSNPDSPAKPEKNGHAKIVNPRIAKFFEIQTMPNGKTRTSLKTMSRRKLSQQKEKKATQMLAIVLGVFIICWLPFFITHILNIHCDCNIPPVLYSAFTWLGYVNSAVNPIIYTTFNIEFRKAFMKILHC
5-hydroxytryptamine receptor 7, sequence (P34969 whole entry): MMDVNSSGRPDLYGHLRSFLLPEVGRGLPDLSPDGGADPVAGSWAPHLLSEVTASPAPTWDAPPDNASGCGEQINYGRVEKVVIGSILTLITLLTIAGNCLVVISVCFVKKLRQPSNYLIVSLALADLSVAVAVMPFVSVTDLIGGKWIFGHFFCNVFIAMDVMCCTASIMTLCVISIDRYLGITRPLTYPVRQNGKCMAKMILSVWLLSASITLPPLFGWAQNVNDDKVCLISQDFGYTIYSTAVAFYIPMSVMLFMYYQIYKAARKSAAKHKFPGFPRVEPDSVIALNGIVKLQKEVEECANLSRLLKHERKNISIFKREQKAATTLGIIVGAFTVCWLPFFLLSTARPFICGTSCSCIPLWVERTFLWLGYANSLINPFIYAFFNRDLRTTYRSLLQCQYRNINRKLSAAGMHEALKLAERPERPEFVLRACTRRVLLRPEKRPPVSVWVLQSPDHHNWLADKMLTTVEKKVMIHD

`O=C1C2=C(CCCC2)C(=O)N1C1CCC(N2CCN(c3cccc(C(F)(F)F)c3)CC2)CC1` (stereo unspecified): the Activity in assay [1] is given as 1.8; in assay [2] it was 2; in assay [3], 2; in [4] it was 2.5; in assay [5] it was 1.9; in assay [6] it was 1.8. The Ki in [7] is 0.3 nM; in assay [8], 2640 nM; in assay [9], 4 nM; in assay [10], over 5000 nM. In addition, the deltaT in assay [11] was -0.7 °C; in assay [12] it was -0.4 °C; in assay [13] it was -0.3 °C; in assay [14], 0.1 °C; in assay [15] it was 0.2 °C; in [16] it was 0.1 °C. In addition, the deltaT in [17] was -1.2 °C; in assay [18], -0.4 °C; in assay [19] it was -1.4 °C; in assay [20], -0.5 °C.
As to `O=C1C2CC=CCC2C(=O)N1CCCCN1CCN(c2cccc(C(F)(F)F)c2)CC1` (cis isomer), the Activity in assay [2] is on record as 1.4; in assay [3] it was 1.8; in assay [5], 1.9; in [6] it was 0.5. Moreover, the Ki in assay [7] is 34 nM; in assay [8] it was 2720 nM; in assay [9] it was 73 nM; in assay [10] it was 31 nM. Further, the deltaT in [21] is -0.9 °C; in assay [22], -1.6 °C; in assay [23], -0.6 °C; in [24] it was -1.5 °C; in [25] it was -1.2 °C; in assay [26], -0.6 °C. Besides, the deltaT in [27] was -0.3 °C; in assay [28], -1.5 °C; in assay [29] it was -0.2 °C; in assay [30] it was -1.3 °C.
Consider `O=C1C2CC=CCC2C(=O)N1C1CCC(N2CCN(c3cccc(C(F)(F)F)c3)CC2)CC1` (stereo unspecified), for which the Activity came to 0.7 in assay [2], 1.3 in assay [3], 2.1 in [5] and 1.9 in assay [6]. The Ki in assay [7] worked out at 1.5 nM; in assay [8], 4680 nM; in assay [9] it was 43 nM; in [10] it was 335 nM. The deltaT is -0.4 °C in [11]; -1.1 °C in assay [21]; -0.1 °C in [13]; -1 °C in [23]; -0.5 °C in [31]; -0.3 °C in assay [32]. In addition, the deltaT in assay [17] is -0.7 °C; in assay [27] it was -1.7 °C; in assay [19], -0.4 °C; in assay [29], -1.3 °C.

In general, Ki refers to a dissociation constant, usually derived from enzyme kinetics or from competition with a known ligand. Read a high Ki as lower affinity.

These data come from ChEMBL document CHEMBL1139831, “The influence of modifications in imide fragment structure on 5-HT(1A) and 5-HT(7) receptor affinity and in vivo pharmacological properties of some new 1-(m-trifluoromethylphenyl)piperazines” (Bioorg Med Chem, 2007).
